Drawing on ChEMBL document CHEMBL1949561, “Synthesis and triplex-forming ability of oligonucleotides bearing 1-substituted 1H-1,2,3-triazole nucleobases” (Bioorg Med Chem, 2011), this text covers Tm for five compounds.

What all share (format): nucleic-acid assay
In assay [1] the test system is Nucleic Acid. The assay is described as follows: Binding affinity to 5'-GCTAAAAAGAAAGAGAGATCG-3'/5'- CGATCTCTCTTTCTTTTTAGC-3' double stranded DNA assessed as melting temperature at 1.5 uM in sodium phosphate buffer at pH 7 by UV spectrophotometric analysis. Put shortly: (§1)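 UV melting of triplexes between each modified TFO and the 21-bp duplex target, in 7 mM sodium phosphate buffer (pH 7.0), 140 mM KCl and 10 mM MgCl₂. Each oligonucleotide at 1.5 µM final. Absorbance followed at 260 nm from 5 °C to 85 °C, scanned at 0.5 °C/min, to give Tm.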

Assay [2] deals with Nucleic Acid. The assay is described as follows: Binding affinity to 5'-GCTAAAAAGAGAGAGAGATCG-3'/5'- CGATCTCTCTCTCTTTTTAGC-3' double stranded DNA assessed as melting temperature at 1.5 uM in sodium phosphate buffer at pH 7 by UV spectrophotometric analysis. Put shortly: as §1
Assay [3] deals with Nucleic Acid. In words: Binding affinity to5'-GCTAAAAAGACAGAGAGATCG-3'/5'- CGATCTCTCTGTCTTTTTAGC-3' double stranded DNA assessed as melting temperature at 1.5 uM in sodium phosphate buffer at pH 7 by UV spectrophotometric analysis. An outline of the steps:
as §1

Assay [4] has as its system Nucleic Acid. In words: Binding affinity to 5'-GCTAAAAAGATAGAGAGATCG-3'/5'- CGATCTCTCTATCTTTTTAGC-3' double stranded DNA assessed as melting temperature at 1.5 uM in sodium phosphate buffer at pH 7 by UV spectrophotometric analysis. Put shortly: as §1

SMILES strings stand for the structures. Bounds are passed on as bounds.

As for `Cc1cn([C@H]2C[C@H](OP(=O)(O)OC[C@H]3O[C@@H](n4cc(C)c(=O)[nH]c4=O)C[C@@H]3OP(=O)(O)OC[C@H]3O[C@@H](n4cc(C)c(N)nc4=O)C[C@@H]3OP(=O)(O)OC[C@H]3O[C@@H](n4cc(C)c(=O)[nH]c4=O)C[C@@H]3OP(=O)(O)OC[C@H]3O[C@@H](n4cc(C)c(N)nc4=O)C[C@@H]3OP(=O)(O)OC[C@H]3O[C@@H](n4cc(C)c(=O)[nH]c4=O)C[C@@H]3OP(=O)(O)OC[C@H]3O[C@@H](c4cn(-c5ccccc5O)nn4)C[C@@H]3OP(=O)(O)OC[C@H]3O[C@@H](n4cc(C)c(=O)[nH]c4=O)C[C@@H]3OP(=O)(O)OC[C@H]3O[C@@H](n4cc(C)c(N)nc4=O)C[C@@H]3OP(=O)(O)OC[C@H]3O[C@@H](n4cc(C)c(=O)[nH]c4=O)C[C@@H]3OP(=O)(O)OC[C@H]3O[C@@H](n4cc(C)c(=O)[nH]c4=O)C[C@@H]3OP(=O)(O)OC[C@H]3O[C@@H](n4cc(C)c(=O)[nH]c4=O)C[C@@H]3OP(=O)(O)OC[C@H]3O[C@@H](n4cc(C)c(=O)[nH]c4=O)C[C@@H]3OP(=O)(O)OC[C@H]3O[C@@H](n4cc(C)c(=O)[nH]c4=O)C[C@@H]3O)[C@@H](COP(=O)(O)O[C@H]3C[C@H](n4cc(C)c(=O)[nH]c4=O)O[C@@H]3CO)O2)c(=O)nc1N`, the Tm in the assay on Nucleic Acid [1] was 17 °C; with Nucleic Acid [2] it was under 10 °C; in the assay on Nucleic Acid [3], 25 °C; in the assay with Nucleic Acid [4] it was 15 °C.

`Cc1cn([C@H]2C[C@H](OP(=O)(O)OC[C@H]3O[C@@H](n4cc(C)c(=O)[nH]c4=O)C[C@@H]3OP(=O)(O)OC[C@H]3O[C@@H](n4cc(C)c(N)nc4=O)C[C@@H]3OP(=O)(O)OC[C@H]3O[C@@H](n4cc(C)c(=O)[nH]c4=O)C[C@@H]3OP(=O)(O)OC[C@H]3O[C@@H](n4cc(C)c(N)nc4=O)C[C@@H]3OP(=O)(O)OC[C@H]3O[C@@H](n4cc(C)c(=O)[nH]c4=O)C[C@@H]3OP(=O)(O)OC[C@H]3O[C@@H](c4cn(-c5ccccc5C(=O)O)nn4)C[C@@H]3OP(=O)(O)OC[C@H]3O[C@@H](n4cc(C)c(=O)[nH]c4=O)C[C@@H]3OP(=O)(O)OC[C@H]3O[C@@H](n4cc(C)c(N)nc4=O)C[C@@H]3OP(=O)(O)OC[C@H]3O[C@@H](n4cc(C)c(=O)[nH]c4=O)C[C@@H]3OP(=O)(O)OC[C@H]3O[C@@H](n4cc(C)c(=O)[nH]c4=O)C[C@@H]3OP(=O)(O)OC[C@H]3O[C@@H](n4cc(C)c(=O)[nH]c4=O)C[C@@H]3OP(=O)(O)OC[C@H]3O[C@@H](n4cc(C)c(=O)[nH]c4=O)C[C@@H]3OP(=O)(O)OC[C@H]3O[C@@H](n4cc(C)c(=O)[nH]c4=O)C[C@@H]3O)[C@@H](COP(=O)(O)O[C@H]3C[C@H](n4cc(C)c(=O)[nH]c4=O)O[C@@H]3CO)O2)c(=O)nc1N`: the Tm in the assay with Nucleic Acid [1] is under 10 °C; in the assay on Nucleic Acid [2] it was 12 °C; in the assay on Nucleic Acid [3], 17 °C; in the assay with Nucleic Acid [4], 15 °C.

Regarding `CC(=O)NCCn1cc([C@H]2C[C@H](OP(=O)(O)OC[C@H]3O[C@@H](n4cc(C)c(=O)[nH]c4=O)C[C@@H]3OP(=O)(O)OC[C@H]3O[C@@H](n4cc(C)c(N)nc4=O)C[C@@H]3OP(=O)(O)OC[C@H]3O[C@@H](n4cc(C)c(=O)[nH]c4=O)C[C@@H]3OP(=O)(O)OC[C@H]3O[C@@H](n4cc(C)c(=O)[nH]c4=O)C[C@@H]3OP(=O)(O)OC[C@H]3O[C@@H](n4cc(C)c(=O)[nH]c4=O)C[C@@H]3OP(=O)(O)OC[C@H]3O[C@@H](n4cc(C)c(=O)[nH]c4=O)C[C@@H]3OP(=O)(O)OC[C@H]3O[C@@H](n4cc(C)c(=O)[nH]c4=O)C[C@@H]3O)[C@@H](COP(=O)(O)O[C@H]3C[C@H](n4cc(C)c(=O)[nH]c4=O)O[C@@H]3COP(=O)(O)O[C@H]3C[C@H](n4cc(C)c(N)nc4=O)O[C@@H]3COP(=O)(O)O[C@H]3C[C@H](n4cc(C)c(=O)[nH]c4=O)O[C@@H]3COP(=O)(O)O[C@H]3C[C@H](n4cc(C)c(N)nc4=O)O[C@@H]3COP(=O)(O)O[C@H]3C[C@H](n4cc(C)c(=O)[nH]c4=O)O[C@@H]3COP(=O)(O)O[C@H]3C[C@H](n4cc(C)c(N)nc4=O)O[C@@H]3COP(=O)(O)O[C@H]3C[C@H](n4cc(C)c(=O)[nH]c4=O)O[C@@H]3CO)O2)nn1`, the Tm with Nucleic Acid [1] was 14 °C; in the assay with Nucleic Acid [2], under 10 °C; with Nucleic Acid [3], 20 °C; with Nucleic Acid [4], 14 °C.

On to `Cc1cn([C@H]2C[C@H](OP(=O)(O)OC[C@H]3O[C@@H](n4cc(C)c(=O)[nH]c4=O)C[C@@H]3OP(=O)(O)OC[C@H]3O[C@@H](n4cc(C)c(N)nc4=O)C[C@@H]3OP(=O)(O)OC[C@H]3O[C@@H](n4cc(C)c(=O)[nH]c4=O)C[C@@H]3OP(=O)(O)OC[C@H]3O[C@@H](n4cc(C)c(N)nc4=O)C[C@@H]3OP(=O)(O)OC[C@H]3O[C@@H](n4cc(C)c(=O)[nH]c4=O)C[C@@H]3OP(=O)(O)OC[C@H]3O[C@@H](c4cn(-c5cccc(C(=O)O)c5)nn4)C[C@@H]3OP(=O)(O)OC[C@H]3O[C@@H](n4cc(C)c(=O)[nH]c4=O)C[C@@H]3OP(=O)(O)OC[C@H]3O[C@@H](n4cc(C)c(N)nc4=O)C[C@@H]3OP(=O)(O)OC[C@H]3O[C@@H](n4cc(C)c(=O)[nH]c4=O)C[C@@H]3OP(=O)(O)OC[C@H]3O[C@@H](n4cc(C)c(=O)[nH]c4=O)C[C@@H]3OP(=O)(O)OC[C@H]3O[C@@H](n4cc(C)c(=O)[nH]c4=O)C[C@@H]3OP(=O)(O)OC[C@H]3O[C@@H](n4cc(C)c(=O)[nH]c4=O)C[C@@H]3OP(=O)(O)OC[C@H]3O[C@@H](n4cc(C)c(=O)[nH]c4=O)C[C@@H]3O)[C@@H](COP(=O)(O)O[C@H]3C[C@H](n4cc(C)c(=O)[nH]c4=O)O[C@@H]3CO)O2)c(=O)nc1N`, for which the Tm in the assay on Nucleic Acid [1] was under 10 °C; in the assay with Nucleic Acid [2], under 10 °C; with Nucleic Acid [3], 22 °C; in the assay with Nucleic Acid [4], 15 °C.

As to `Cc1cn([C@H]2C[C@H](OP(=O)(O)OC[C@H]3O[C@@H](n4cc(C)c(=O)[nH]c4=O)C[C@@H]3OP(=O)(O)OC[C@H]3O[C@@H](n4cc(C)c(N)nc4=O)C[C@@H]3OP(=O)(O)OC[C@H]3O[C@@H](n4cc(C)c(=O)[nH]c4=O)C[C@@H]3OP(=O)(O)OC[C@H]3O[C@@H](n4cc(C)c(N)nc4=O)C[C@@H]3OP(=O)(O)OC[C@H]3O[C@@H](n4cc(C)c(=O)[nH]c4=O)C[C@@H]3OP(=O)(O)OC[C@H]3O[C@@H](c4cn(-c5cccc(NC(N)=O)c5)nn4)C[C@@H]3OP(=O)(O)OC[C@H]3O[C@@H](n4cc(C)c(=O)[nH]c4=O)C[C@@H]3OP(=O)(O)OC[C@H]3O[C@@H](n4cc(C)c(N)nc4=O)C[C@@H]3OP(=O)(O)OC[C@H]3O[C@@H](n4cc(C)c(=O)[nH]c4=O)C[C@@H]3OP(=O)(O)OC[C@H]3O[C@@H](n4cc(C)c(=O)[nH]c4=O)C[C@@H]3OP(=O)(O)OC[C@H]3O[C@@H](n4cc(C)c(=O)[nH]c4=O)C[C@@H]3OP(=O)(O)OC[C@H]3O[C@@H](n4cc(C)c(=O)[nH]c4=O)C[C@@H]3OP(=O)(O)OC[C@H]3O[C@@H](n4cc(C)c(=O)[nH]c4=O)C[C@@H]3O)[C@@H](COP(=O)(O)O[C@H]3C[C@H](n4cc(C)c(=O)[nH]c4=O)O[C@@H]3CO)O2)c(=O)nc1N`, the Tm in the assay on Nucleic Acid [1] is 13 °C; with Nucleic Acid [2], under 10 °C; in the assay with Nucleic Acid [3], 22 °C; in the assay with Nucleic Acid [4], 17 °C.
